In ChEMBL document CHEMBL1155155, “Single-dose pharmacokinetics of intravenous itraconazole and hydroxypropyl-beta-cyclodextrin in infants, children, and adolescents” (Antimicrob Agents Chemother, 2007):

Legend:
[1] = Apparent volume of distribution in infants of 0.6-2 yrs age at risk for fungal infection at 2.5 mg/kg, iv in 0.1 g/kg hydroxypropyl-beta-cyclodextrin administered as single dose; assay type: ADME, organism-based; set-up: dose 2.5 mg/kg, route intravenous; conditions: human, in vivo
Procedure, shortened: (§1)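 Single 1-h IV infusion. Plasma sampled from the contralateral limb predose and at 1–120 h (>2 y) or 1–96 h (<2 y). Itraconazole was extracted with internal standard and quantified by C18 HPLC with UV 263 nm detection, linear range 2–2,000 ng/ml. Noncompartmental analysis: Cmax by inspection, AUC0-24 by trapezoidal rule, AUC extrapolated via λz, CL and Vz from AUC0-∞.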

[2] = Apparent volume of distribution in human at risk for fungal infection at 2.5 mg/kg, iv in 0.1 g/kg hydroxypropyl-beta-cyclodextrin administered as single dose; assay type: ADME, organism-based; set-up: dose 2.5 mg/kg, route intravenous; conditions: in vivo; procedure, shortened: as §1
Homo sapiens [3] = assay: Half life in human at risk for fungal infection assessed as hydroxyitraconazole level at 2.5 mg/kg, iv in 0.1 g/kg hydroxypropyl-beta-cyclodextrin administered as single dose; assay type: ADME, organism-based; set-up: dose 2.5 mg/kg, route intravenous; conditions: in vivo
Procedure, shortened: (§2)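 Single 1-h constant-rate IV infusion. Venous plasma sampled predose and to 120 h (>2 y) or 96 h (<2 y), then stored at –20°C. Hydroxyitraconazole was measured by borate/isoamylalcohol-heptane extraction, HCl back-extraction, C18 HPLC and UV 263 nm, with a linear range of 5–5,000 ng/ml. Noncompartmental analysis: Cmax and tmax by inspection, AUC0-24 by trapezoidal rule.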

Homo sapiens [4] = assay: AUC (0 to 24 hrs) in children of >6-12 yrs age at risk for fungal infection assessed as hydroxyitraconazole level at 2.5 mg/kg, iv in 0.1 g/kg hydroxypropyl-beta-cyclodextrin administered as single dose; assay type: ADME, organism-based, Plasma; set-up: time < 24 hr, dose 2.5 mg/kg, route intravenous; conditions: in vivo; procedure, shortened: as §2
Homo sapiens [5] = assay: Toxicity in human at risk for fungal infection assessed as occurrence of adverse events at 2.5 mg/kg, iv in 0.1 g/kg hydroxypropyl-beta-cyclodextrin administered as single dose; assay type: organism-based; set-up: dose 2.5 mg/kg, route intravenous; conditions: in vivo
Procedure, shortened: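 Safety was assessed by medical history, physical examination, complete blood count, serum chemistry, liver function tests and urinalysis. These were done before the single 1-h IV infusion and again at study completion. Subjects stayed at the study facility through 24 h postdose.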

[6] = Cmax in human at risk for fungal infection at 2.5 mg/kg, iv in 0.1 g/kg hydroxypropyl-beta-cyclodextrin administered as single dose; assay type: ADME, organism-based; set-up: dose 2.5 mg/kg, route intravenous; conditions: in vivo; procedure, shortened: as §1
[7] = AUC (0 to 24 hrs) in infants of 0.6-2 yrs age at risk for fungal infection at 2.5 mg/kg, iv in 0.1 g/kg hydroxypropyl-beta-cyclodextrin administered as single dose; assay type: ADME, organism-based; set-up: time < 24 hr, dose 2.5 mg/kg, route intravenous; conditions: human, plasma; procedure, shortened: as §1
[8] = Clearance in children of >6-12 yrs age at risk for fungal infection at 2.5 mg/kg, iv in 0.1 g/kg hydroxypropyl-beta-cyclodextrin administered as single dose; assay type: ADME, organism-based; set-up: dose 2.5 mg/kg, route intravenous; conditions: human, in vivo; procedure, shortened: as §1
[9] = Cmax in adolescents of >12-16 yrs age at risk for fungal infection at 2.5 mg/kg, iv in 0.1 g/kg hydroxypropyl-beta-cyclodextrin administered as single dose; assay type: ADME, organism-based; set-up: dose 2.5 mg/kg, route intravenous; conditions: human, in vivo; procedure, shortened: as §1
Homo sapiens [10] = assay: AUC (0 to 24 hrs) in adolescents of >12-16 yrs age at risk for fungal infection assessed as hydroxyitraconazole level at 2.5 mg/kg, iv in 0.1 g/kg hydroxypropyl-beta-cyclodextrin administered as single dose; assay type: ADME, organism-based, Plasma; set-up: time < 24 hr, dose 2.5 mg/kg, route intravenous; conditions: in vivo; procedure, shortened: as §2
[11] = Cmax in children of >6-12 yrs age at risk for fungal infection at 2.5 mg/kg, iv in 0.1 g/kg hydroxypropyl-beta-cyclodextrin administered as single dose; assay type: ADME, organism-based; set-up: dose 2.5 mg/kg, route intravenous; conditions: human, in vivo; procedure, shortened: as §1
Homo sapiens [12] = assay: Cmax in adolescents of >12-16 yrs age at risk for fungal infection assessed as hydroxyitraconazole level at 2.5 mg/kg, iv in 0.1 g/kg hydroxypropyl-beta-cyclodextrin administered as single dose; assay type: ADME, organism-based; set-up: dose 2.5 mg/kg, route intravenous; conditions: in vivo; procedure, shortened: as §2
[13] = AUC (0 to 24 hrs) in children of >6-12 yrs age at risk for fungal infection at 2.5 mg/kg, iv in 0.1 g/kg hydroxypropyl-beta-cyclodextrin administered as single dose; assay type: ADME, organism-based; set-up: time < 24 hr, dose 2.5 mg/kg, route intravenous; conditions: human, plasma; procedure, shortened: as §1
Homo sapiens [14] = assay: AUC (0 to 24 hrs) in infants of 0.6-2 yrs age at risk for fungal infection assessed as hydroxyitraconazole level at 2.5 mg/kg, iv in 0.1 g/kg hydroxypropyl-beta-cyclodextrin administered as single dose; assay type: ADME, organism-based, Plasma; set-up: time < 24 hr, dose 2.5 mg/kg, route intravenous; conditions: in vivo; procedure, shortened: as §2
[15] = Cmax in children of >2-6 yrs age at risk for fungal infection at 2.5 mg/kg, iv in 0.1 g/kg hydroxypropyl-beta-cyclodextrin administered as single dose; assay type: ADME, organism-based; set-up: dose 2.5 mg/kg, route intravenous; conditions: human, in vivo; procedure, shortened: as §1
Homo sapiens [16] = assay: Half life in children of >2-6 yrs age at risk for fungal infection assessed as hydroxyitraconazole level at 2.5 mg/kg, iv in 0.1 g/kg hydroxypropyl-beta-cyclodextrin administered as single dose; assay type: ADME, organism-based; set-up: dose 2.5 mg/kg, route intravenous; conditions: in vivo; procedure, shortened: as §2
[17] = AUC (0 to 24 hrs) in adolescents of >12-16 yrs age at risk for fungal infection at 2.5 mg/kg, iv in 0.1 g/kg hydroxypropyl-beta-cyclodextrin administered as single dose; assay type: ADME, organism-based; set-up: time < 24 hr, dose 2.5 mg/kg, route intravenous; conditions: human, plasma; procedure, shortened: as §1
Homo sapiens [18] = assay: Cmax in children of >2-6 yrs age at risk for fungal infection assessed as hydroxyitraconazole level at 2.5 mg/kg, iv in 0.1 g/kg hydroxypropyl-beta-cyclodextrin administered as single dose; assay type: ADME, organism-based; set-up: dose 2.5 mg/kg, route intravenous; conditions: in vivo
Procedure, shortened: (§3)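 Single constant-rate IV infusion over 1 h. Heparinised venous plasma was drawn predose and at 1–120 h (>2 yr) or 1–96 h (<2 yr, randomised to the itraconazole/metabolite arm), then stored at –20°C. Analysis used borate-buffered liquid-liquid extraction with internal standard, C18 HPLC and UV detection at 263 nm, linear 5–5,000 ng/ml. Individual Cmax was read by visual inspection, noncompartmental.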

Homo sapiens [19] = assay: Tmax in infants of 0.6-2 yrs age at risk for fungal infection assessed as hydroxyitraconazole level at 2.5 mg/kg, iv in 0.1 g/kg hydroxypropyl-beta-cyclodextrin administered as single dose; assay type: ADME, organism-based; set-up: dose 2.5 mg/kg, route intravenous; conditions: in vivo; procedure, shortened: as §2
[20] = Half life in children of >2-6 yrs age at risk for fungal infection at 2.5 mg/kg, iv in 0.1 g/kg hydroxypropyl-beta-cyclodextrin administered as single dose; assay type: ADME, organism-based; set-up: dose 2.5 mg/kg, route intravenous; conditions: human, in vivo; procedure, shortened: as §1
Homo sapiens [21] = assay: Half life in infants of 0.6-2 yrs age at risk for fungal infection assessed as hydroxyitraconazole level at 2.5 mg/kg, iv in 0.1 g/kg hydroxypropyl-beta-cyclodextrin administered as single dose; assay type: ADME, organism-based; set-up: dose 2.5 mg/kg, route intravenous; conditions: in vivo; procedure, shortened: as §2
Homo sapiens [22] = assay: Cmax in human at risk for fungal infection assessed as hydroxyitraconazole level at 2.5 mg/kg, iv in 0.1 g/kg hydroxypropyl-beta-cyclodextrin administered as single dose; assay type: ADME, organism-based; set-up: dose 2.5 mg/kg, route intravenous; conditions: in vivo; procedure, shortened: as §3

Vd [1]: 23.6 L/kg
Vd [2]: 18.5 L/kg
t1/2 (Homo sapiens [3]): 13.3 h
AUC (Homo sapiens [4]): 4166 ng·h/mL
Cmax [6]: 1020 ng/mL
AUC(0-t) at 24 h [7]: 2120 ng·h/mL
clearance [8]: 10.3 mL/min/kg
Cmax [9]: 806 ng/mL
AUC (Homo sapiens [10]): 3133 ng·h/mL
Cmax [11]: 785 ng/mL
Cmax (Homo sapiens [12]): 321 ng/mL
AUC(0-t) at 24 h [13]: 3760 ng·h/mL
AUC (Homo sapiens [14]): 4155 ng·h/mL
Cmax [15]: 1550 ng/mL
t1/2 (Homo sapiens [16]): 12.7 h
AUC(0-t) at 24 h [17]: 2670 ng·h/mL
Cmax (Homo sapiens [18]): 299 ng/mL
Tmax (Homo sapiens [19]): 4 h
half-life [20]: 14 h
t1/2 (Homo sapiens [21]): 16.6 h
Cmax (Homo sapiens [22]): 293 ng/mL
Compound: CCC(C)n1ncn(-c2ccc(N3CCN(c4ccc(OCC5COC(Cn6cncn6)(c6ccc(Cl)cc6Cl)O5)cc4)CC3)cc2)c1=O (configuration not stated) [ITRACONAZOLE]
Activity (Homo sapiens [5]): Toxic
